Test results as given in ChEMBL document CHEMBL4831540, “Discovery of Aficamten (CK-274), a Next-Generation Cardiac Myosin Inhibitor for the Treatment of Hypertrophic Cardiomyopathy” (J Med Chem, 2021).
Converted amounts (≈) assume the structure as drawn.

Assays:
Bos taurus = organism: Bos taurus; test: (§1) Inhibition of full-length myosin ATPase activity in bovine cardiac myofibrils; type: subcellular; conditions: Heart, Myofibril
In short: (§2)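 Bovine cardiac myofibril ATPase assay run at a calcium level giving 75% of maximal activity.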

[1] = as §1; type: subcellular, Bos taurus, Heart; in short: as §2
[2] = Plasma protein binding in rat plasma assessed as unbound concentration at 5 uM incubated for 6 hrs by HPLC analysis; type: ADME, cell-free
[3] = Half life in Sprague-Dawley rat at 1 mg/kg; type: ADME, organism-based; conditions: in vivo
In short: (§3)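 Rat PK with iv and po administration at 1 mg/kg. Clearance and half-life came from the iv arm, and bioavailability from the iv/po comparison.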

[4] = Plasma protein binding in rat assessed as unbound fraction; type: ADME, cell-free
[5] = Metabolic stability in human liver microsomes assessed as intrinsic clearance measured upto 90mins by HPLC/MS/MS analysis; type: ADME, Microsome; conditions: read-out: CLH
[6] = Clearance in Sprague-Dawley rat at 1 mg/kg; conditions: in vivo
[7] = Clearance in Sprague-Dawley rat at 1 mg/kg; type: ADME, organism-based; conditions: in vivo; in short: as §3
[8] = Bioavailability in Sprague-Dawley rat at 1 mg/kg, po or 1 mg/kg, iv; type: ADME, organism-based; conditions: in vivo; in short: as §3
[9] = Metabolic stability in rat liver microsomes assessed as intrinsic clearance measured upto 90mins by HPLC/MS/MS analysis; type: ADME, Microsome; conditions: read-out: CLH
[10] = Bioavailability in Sprague-Dawley rat at 2 to 6 mg/kg, po and 1 mg/kg, iv; conditions: in vivo
[11] = Plasma protein binding in human assessed as unbound fraction; type: ADME, cell-free
[12] = Solubility of the compound at pH 6.8 by shake flask method; type: physicochemical; conditions: buffer
In short: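 Shake-flask solubility at pH 6.8; solid form not characterized.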

[13] = Oral bioavailability in Sprague-Dawley rat at 2 mg/kg; type: ADME, organism-based; conditions: in vivo
In short: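 Multi-species PK study in male animals, n = 3 per group (dog IV arm n = 2). Iv and oral dosing with plasma concentration–time profiles yielding Cmax, tmax, AUC0–t, CL, Vss, t1/2 and F.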

[14] = Unbound clearance in Sprague-Dawley rat at 0.5 mg/kg; type: ADME, organism-based; conditions: in vivo
In short: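 Rat in vivo clearance at a 0.5 mg/kg dose was divided by the rat plasma free fraction to give unbound clearance.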

Structure (SMILES)	IC50 [1] [nM]	fraction unbound at 6 h, 5 µM [2]	fraction unbound [4]	CLint scaled [5] [mL/min/kg]	CLint scaled [9] [mL/min/kg]	further results
CCc1nc(-c2ccc3c(c2)CCN3C(=O)NCc2ccccc2)no1	> 39000	–	–	–	–	IC15 (Bos taurus): > 39000 nM
CCc1nc(-c2ccc3c(c2)CC[C@H]3NC(=O)c2ocnc2C)no1	800	0.1	0.051	< 11	–	half-life [3]: 14.7 h; clearance [6]: 40 mL/min/kg; clearance [7]: 40 mL/min/kg; bioavailability [8]: 0%
COCCc1nc(-c2ccc3c(c2)CC[C@H]3NC(=O)c2cnn(C)c2)no1	> 39000	–	–	–	–	–
Cc1cc(C(=O)N[C@@H]2CCc3cc(-c4noc(C(C)C)n4)ccc32)ccn1	2700	0.053	–	< 11	23	half-life [3]: 4.6 h; clearance [6]: 14 mL/min/kg; clearance [7]: 14 mL/min/kg; bioavailability [8]: 79%
Cc1nc(-c2ccc3c(c2)CCC3NC(=O)c2cnc(C)n2C)no1 (racemic)	7600	0.089	–	< 11	< 21	–
CCc1nc(-c2ccc3c(c2)CC[C@H]3NC(=O)c2nnn(C)n2)no1	900	0.29	0.11	< 11	< 21	half-life [3]: 6.3 h; bioavailability [10]: 53%; clearance [6]: 20 mL/min/kg; clearance [7]: 20 mL/min/kg
Cn1cc(C(=O)N[C@@H]2CCc3cc(-c4ncon4)ccc32)cn1	> 39000	–	–	–	–	–
Cn1cc(C(=O)N[C@@H]2CCc3cc(-c4noc(C(F)F)n4)ccc32)cn1	2400	0.024	0.024	< 11	< 21	fraction unbound [11]: 0.057; solubility thermodynamic [12]: 37 µM (≈ 13.3 µg/mL)
CCc1nc(-c2ccc3c(c2)CCN3C(=O)OCc2ccccc2)no1	> 39000	–	–	–	–	IC15 (Bos taurus): 1300 nM
CCc1nc(-c2ccc3c(c2)CCN3CCc2ccccc2)no1	> 39000	–	–	–	–	IC15 (Bos taurus): 3400 nM
Cc1cc(C(=O)NC2CCc3cc(-c4noc(C)n4)ccc32)ccn1 (racemic)	7100	0.097	–	< 11	< 21	–
Cn1cc(C(=O)N[C@@H]2CCc3cc(-c4noc(C5CCC5)n4)ccc32)cn1	3200	–	–	–	–	solubility thermodynamic [12]: 14 µM (≈ 5.09 µg/mL)
CCc1nc(-c2ccc3c(c2)CC[C@H]3NC(=O)c2cn[nH]c2)no1	1100	0.2	0.2	< 11	66	half-life [3]: 1.4 h; clearance [6]: 63 mL/min/kg; clearance [7]: 63 mL/min/kg; bioavailability [8]: 10%
Cn1cc(C(=O)N[C@@H]2CCc3cc(-c4noc(C5CC5)n4)ccc32)cn1	2700	–	0.042	–	–	fraction unbound [11]: 0.056; solubility thermodynamic [12]: 33 µM (≈ 11.5 µg/mL)
Cc1cc(C(=O)N[C@@H]2CCc3cc(-c4noc(C5CC5)n4)ccc32)ccn1	1900	0.049	–	< 11	< 21	half-life [3]: 13.8 h; clearance [6]: 3 mL/min/kg; clearance [7]: 3 mL/min/kg; bioavailability [8]: 70%
Cn1nnc(C(=O)N[C@@H]2CCc3cc(-c4noc(C5CC5)n4)ccc32)n1	1000	0.12	0.077	< 11	< 21	half-life [3]: 17.8 h; clearance [6]: 5 mL/min/kg; clearance [7]: 5 mL/min/kg; bioavailability [13]: 100%
CCc1nc(-c2ccc3c(c2)CCN3C(=O)c2ccccc2)no1	> 39000	–	–	–	–	IC15 (Bos taurus): > 39000 nM
Cc1cc(C(=O)NC2CCc3cc(-c4noc(C)n4)ccc32)on1 (racemic)	8100	0.072	–	< 11	48	–
COCc1nc(-c2ccc3c(c2)CC[C@H]3NC(=O)c2cnn(C)c2)no1	6800	0.082	0.082	< 11	< 21	fraction unbound [11]: 0.12; solubility thermodynamic [12]: 63 µM (≈ 22.3 µg/mL)

Structure (SMILES)	IC50 [1] [nM]	fraction unbound at 6 h, 5 µM [2]	fraction unbound [4]	CLint scaled [5] [mL/min/kg]	CLint scaled [9] [mL/min/kg]	further results
CCc1nc(-c2ccc3c(c2)CC[C@H]3NC(=O)c2ccnc(C)c2)no1	1200	0.084	0.021	< 11	23	half-life [3]: 3.5 h; clearance [6]: 13 mL/min/kg; clearance [7]: 13 mL/min/kg; bioavailability [8]: 32%
CCc1nc(-c2ccc3c(c2)CCN3C(=O)CSc2ccccc2)no1	> 39000	–	–	–	–	IC15 (Bos taurus): > 39000 nM
CCc1nc(-c2ccc3c(c2)CCN3C(=O)Cc2ccccc2)no1	19100	–	–	–	–	IC15 (Bos taurus): 3500 nM
CCc1nc(-c2ccc3c(c2)CCN3C(=O)Nc2ccccc2)no1	> 39000	–	–	–	–	IC15 (Bos taurus): > 39000 nM
Cc1nc(-c2ccc3c(c2)CCC3NC(=O)c2nnn(C)n2)no1 (racemic)	5100	0.19	–	< 11	< 21	–
Cc1nc(-c2ccc3c(c2)CC[C@@H]3NC(=O)c2cnn(C)c2)no1	> 39000	0.15	–	< 11	< 21	CL free [14]: 395 mL/min/kg
CCc1nc(-c2ccc3c(c2)CCN3C(=O)CCc2ccccc2)no1	> 39000	–	–	–	–	IC15 (Bos taurus): > 39000 nM
Cc1nc(-c2ccc3c(c2)CCC3NC(=O)c2oncc2C)no1 (racemic)	2500	0.064	–	< 11	46	–
CCc1nc(-c2ccc3c(c2)CCC3NC(=O)c2ccccc2)no1 (racemic)	1000	0.023	–	> 62	> 124	–
Cc1nc(-c2ccc3c(c2)CC[C@H]3NC(=O)c2cnn(C)c2)no1	4400	0.065	0.065	< 11	< 21	fraction unbound [11]: 0.14; solubility thermodynamic [12]: 86 µM (≈ 27.8 µg/mL); CL free [14]: 32.3 mL/min/kg
CCc1nc(-c2ccc3c(c2)CCN3C(=O)COc2ccccc2)no1	2700	–	–	–	–	IC15 (Bos taurus): 900 nM
CCc1nc(-c2ccc3c(c2)CC[C@H]3NC(=O)c2cc(C)ncn2)no1	1800	0.092	0.046	< 11	24	half-life [3]: 5.9 h; clearance [6]: 20 mL/min/kg; clearance [7]: 20 mL/min/kg; bioavailability [8]: 26%
CC(C)c1nc(-c2ccc3c(c2)CC[C@H]3NC(=O)c2nnn(C)n2)no1	1900	0.17	0.089	< 11	< 21	half-life [3]: 4.6 h; clearance [6]: 16 mL/min/kg; clearance [7]: 16 mL/min/kg; bioavailability [8]: 52%
Cn1cc(C(=O)N[C@@H]2CCc3cc(-c4noc(CCO)n4)ccc32)cn1	> 39000	–	–	–	–	–
CCc1nc(-c2ccc3c(c2)CC[C@H]3NC(=O)c2ccnnc2)no1	1200	0.31	–	< 11	–	half-life [3]: 6.6 h; clearance [6]: 44 mL/min/kg; clearance [7]: 44 mL/min/kg; bioavailability [8]: 16%
Cc1nc(-c2ccc3c(c2)CCC3NC(=O)c2ccccc2)no1 (racemic)	1900	0.043	–	24	> 124	–
CCc1nc(-c2ccc3c(c2)CC[C@H]3NC(=O)c2cnc(C)o2)no1	1700	0.18	0.046	< 11	< 21	half-life [3]: 4.1 h; clearance [6]: 21 mL/min/kg; clearance [7]: 21 mL/min/kg; bioavailability [8]: 13%
CC(C)c1nc(-c2ccc3c(c2)CC[C@H]3NC(=O)c2cnn(C)c2)no1	4100	–	–	–	–	–
